From ChEMBL document CHEMBL1145814, “Antiretroviral activity of semisynthetic derivatives of glycopeptide antibiotics” (J Med Chem, 2003)
≈ marks a conversion by molar mass, not a printed value.

What was measured:
[1] = species on record: Mus musculus; test: Effective concentration of compound required to protect C3H/3T3 embryo murine fibroblasts against the MSV induced transformation; type: functional, organism-based; settings: Mus musculus, C3H/3T3
In short: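 Monolayer murine embryo fibroblast C3H/3T3 cultures were infected with Moloney murine sarcoma virus at 75 focus-forming units and cultured with test compound. Transformation was examined microscopically on day 6 postinfection. EC50 is the concentration protecting cells against MSV-induced transformation by 50%.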

[2] = species on record: Mus musculus; test: Minimal inhibitory concentration required to cause a microscopic detectable alteration of C3H/3T3 embryo murine fibroblast cell morphology; type: functional
In short: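 Uninfected C3H/3T3 murine embryo fibroblast cultures were exposed to test compound and checked microscopically for changes in cell morphology. The MIC is the concentration causing a microscopically detectable alteration of morphology.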

[3] = test system: Human immunodeficiency virus 1; test: Effective concentration of compound required to protect human T-lymphocytic cells against the cytopathogenicity of HIV-1; type: functional, organism-based; settings: Human immunodeficiency virus 1
[4] = test system: CCRF-CEM; test: Inhibitory concentration against proliferation of human T-lymphocytic (CEM) cells; type: functional, cell-based; settings: Homo sapiens, CCRF-CEM
In short: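 (5–7.5) × 10^4 cells per well were incubated with test compound at 37 °C in a humidified CO2 atmosphere. L1210 murine leukemia cells grew for 48 h, and CEM and Molt4/clone 8 human lymphocytes grew for 72 h. Cells were then counted with a Coulter counter. IC50 is the concentration inhibiting proliferation by 50%.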

[5] = test system: Human immunodeficiency virus 2; test: Concentration required to protect human T-lymphocytic cells against the cytopathogenicity of HIV-2; type: functional, organism-based; settings: Human immunodeficiency virus 2

Structure (SMILES): CN[C@H](CC(C)C)C(=O)N[C@H]1C(=O)N[C@@H](CC(N)=O)C(=O)N[C@H]2C(=O)N[C@H]3C(=O)N[C@H](C(=O)N[C@H](C(=O)O)c4cc(O)cc(O)c4-c4cc3ccc4O)[C@H](O)c3ccc(c(Cl)c3)Oc3cc2cc(c3O[C@@H]2O[C@H](CO)[C@@H](O)[C@H](O)[C@H]2O[C@H]2C[C@](C)(NCc3ccc(-c4ccc(Cl)cc4)cc3)C(O)[C@H](C)O2)Oc2ccc(cc2Cl)[C@H]1O (some centres not stated) [listing 1 of 2 here]
- EC50 [1]: 7.7 µM

Structure (SMILES): CN[C@H](CC(C)C)C(=O)N[C@H]1C(=O)N[C@@H](CC(N)=O)C(=O)N[C@H]2C(=O)N[C@H]3C(=O)N[C@H](C(=O)N[C@H](C(=O)O)c4cc(O)cc(O)c4-c4cc3ccc4O)[C@H](O)c3ccc(c(Cl)c3)Oc3cc2cc(c3O[C@@H]2O[C@H](CO)[C@@H](O)[C@H](O)[C@H]2O[C@H]2C[C@](C)(NCc3ccc(-c4ccc(Cl)cc4)cc3)C(O)[C@H](C)O2)Oc2ccc(cc2Cl)[C@H]1O (some centres not stated) [listing 2 of 2 here]
- MIC [2]: > 25 µM

Structure (SMILES): COC(=O)[C@@H]1NC(=O)C2NC(=O)C(NC(=O)C(NC(=O)OC(C)(C)C)c3cc(Oc4ccc(CC(NC(=O)OCc5ccccc5)C(=O)O)cc4Cl)c(O)c(c3)Oc3ccc(cc3Cl)C2O)c2ccc(O)c(c2)-c2c(O)cc(O)cc21 (some centres not stated)
- EC50 [3]: 17 µM
- EC50 [1]: 87 µM
- IC50 [4]: > 250 µM
- EC50 [5]: 17 µM
- MIC [2]: > 100 µM

Structure (SMILES): CCCCc1ccc(CNC2C(Oc3c4cc5cc3Oc3ccc(cc3Cl)C(O)C3NC(=O)C(NC(=O)C5NC(=O)C5NC(=O)C(Cc6ccc(cc6)O4)NC(=O)C(NC)c4ccc(O)c(c4)Oc4cc(O)c(Cl)c5c4)c4ccc(O)c(c4)-c4c(cc(O)c(CN5CCN(Cc6ccc(-c7ccccc7)cc6)CC5)c4O)[C@H](C(=O)O)NC3=O)OC(C(=O)O)C(O)C2O)cc1 (some centres not stated)
- EC50 [3]: 3.5 µM
- EC50 [1]: 6.9 µM
- IC50 [4]: 81 µM
- EC50 [5]: 22 µM
- MIC [2]: > 20 µM

Structure (SMILES): CNC(=O)[C@@H]1NC(=O)C2NC(=O)C(NC(=O)C3NC(=O)C4NC(=O)C(Cc5ccc(c(Cl)c5)Oc5cc3cc(c5O)Oc3ccc(cc3Cl)C2O)NC(=O)C(NC(=O)OC23CC5CC(CC(C5)C2)C3)c2ccc(O)c(c2)Oc2cc(O)cc4c2)c2ccc(O)c(c2)-c2c(O)cc(O)cc21 (some centres not stated)
- EC50 [3]: 17 µM
- EC50 [1]: 8.7 µM
- IC50 [4]: 88 µM
- EC50 [5]: 7.8 µM
- MIC [2]: 100 µM (≈ 139 µg/mL)

Structure (SMILES): CCCCCCCCCCNC(=O)[C@@H]1NC(=O)C2NC(=O)C(NC(=O)C3NC(=O)C4NC(=O)C(Cc5ccc(c(Cl)c5)Oc5cc3cc(c5O)Oc3ccc(cc3Cl)C2O)NC(=O)C(N)c2ccc(O)c(c2)Oc2cc(O)cc4c2)c2ccc(O)c(c2)-c2c(O)cc(O)cc21 (some centres not stated)
- EC50 [3]: 2.6 µM
- IC50 [4]: 21 µM
- EC50 [5]: 5.8 µM

Structure (SMILES): COC(=O)[C@@H]1NC(=O)C2NC(=O)C(NC(=O)C3NC(=O)C4NC(=O)C(NC(=O)C(N)c5ccc(O)c(c5)Oc5cc4cc(O)c5C)C(O)c4ccc(cc4)Oc4cc3cc(c4O)Oc3ccc(cc3)C2O)c2ccc(O)c(c2)-c2c(O)cc(O)cc21 (some centres not stated)
- EC50 [3]: 25 µM
- EC50 [1]: 19 µM
- IC50 [4]: > 100 µM
- EC50 [5]: > 50 µM
- MIC [2]: > 100 µM

Structure (SMILES): NC1C(=O)NC2Cc3ccc(c(Cl)c3)Oc3cc4cc(c3O)Oc3ccc(cc3Cl)C(O)C3NC(=O)C(NC(=O)C4NC(=O)C(NC2=O)c2cc(O)cc(c2)Oc2cc1ccc2O)c1ccc(O)c(c1)-c1c(cc(O)c(CNC2C4CC5CC(C4)CC2C5)c1O)[C@H](C(=O)O)NC3=O (some centres not stated)
- EC50 [3]: 25 µM
- EC50 [1]: 5.6 µM
- IC50 [4]: > 250 µM
- EC50 [5]: 37 µM
- MIC [2]: 100 µM (≈ 136 µg/mL)

Structure (SMILES): CN[C@H](CC(C)C)C(=O)N[C@H]1C(=O)N[C@@H](CC(N)=O)C(=O)N[C@H]2C(=O)N[C@H]3C(=O)N[C@H](C(=O)N[C@H](C(=O)NCc4ccc(-c5ccc(Cl)cc5)cc4)c4cc(O)cc(O)c4-c4cc3ccc4O)[C@H](O)c3ccc(c(Cl)c3)Oc3cc2cc(c3O[C@@H]2O[C@H](CO)[C@@H](O)[C@H](O)[C@H]2O[C@H]2C[C@](C)(N)C(O)[C@H](C)O2)Oc2ccc(cc2Cl)[C@H]1O (some centres not stated) [listing 1 of 2 here]
- MIC [2]: 20 µM (≈ 33 µg/mL)

Structure (SMILES): CN[C@H](CC(C)C)C(=O)N[C@H]1C(=O)N[C@@H](CC(N)=O)C(=O)N[C@H]2C(=O)N[C@H]3C(=O)N[C@H](C(=O)N[C@H](C(=O)NCc4ccc(-c5ccc(Cl)cc5)cc4)c4cc(O)cc(O)c4-c4cc3ccc4O)[C@H](O)c3ccc(c(Cl)c3)Oc3cc2cc(c3O[C@@H]2O[C@H](CO)[C@@H](O)[C@H](O)[C@H]2O[C@H]2C[C@](C)(N)C(O)[C@H](C)O2)Oc2ccc(cc2Cl)[C@H]1O (some centres not stated) [listing 2 of 2 here]
- EC50 [1]: > 2 µM
